Assay outcomes deposited in PubChem BioAssay by several laboratories.
Shown are actives, neighbours in structure and some others; about 1.9% of the full set was active somewhere.
NSD2 inh – inhibitors of human histone methyltransferase NSD2; O96028; NSD2 peptide methylation, AlphaScreen, 120 min; inhibition, % at 12.5 µM; 310,000 compounds, 0.54% hits; in the data active = inhibition above about 50%
MBD2 inh – inhibitors of human MBD2 binding to methylated oligonucleotide. 370,000 compounds, 0.31% hits. AID 686964. TR-FRET. Q9UBB5. inhibition, % at 4.4 µM; in the data active = inhibition above about 13%
TDP2 absorb – blocks human TDP2 phosphodiesterase activity; O95551; recombinant TDP2, T5PNP hydrolysis, p-nitrophenol absorbance 415 nm; inhibition, % at 12.8 µM; 370,000 compounds, 0.34% hits;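 active = inhibition above the mean of all tested compounds plus 3 SD, set per campaign, cut at about 25% in these data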;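 note: 0% = DMSO with enzyme and 100% = buffer with substrate but no TDP2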
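System: recombinant human TDP2 / Amount: 120 nM TDP2 per well / Also added: 5 mM T5PNP chromogenic substrate / Doses: 12.8 µM single point, 1% DMSO / Incubation: 2 h at 37 °C / Detection: p-Nitrophenol epi absorbance / Evaluation: % inhibition relative to enzyme-containing and enzyme-free wells / Repeats: singlicate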
LEDGF integ inh – blocks HIV-1 LEDGF/p75-dependent DNA integration | 370,000 compounds, 0.64% hits | inhibition, % at 3.7 µM | AID 743269 | TR-FRET IN-LEDGF/p75 DNA integration, Eu/Cy5;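 active = inhibition above the screen-wide mean plus 3 SD, cut at about 13% in these data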;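 note: signal is the Cy5 over europium emission ratio at 671 and 618 nm; 0% = plate median of compound wells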
CASP6 VEID inh – inhibitors of human caspase-6; P55212; purified caspase-6, Z-VEID-R110 cleavage fluorescence; inhibition, % at 12.5 µM; 350,000 compounds, 0.53% hits; AID 686996;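 active = mean inhibition across replicates at least about 35%, with every replicate also reaching that limit, limit read from the data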;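 note: 0% = median of neutral control wells and 100% = no fluorescence left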
UHRF1 MBD2 ctr – human UHRF1 methylated DNA binding inhibitors; Q96T88; UHRF1 binding to methylated oligo, TR-FRET; inhibition, % at 4.4 µM; 370,000 compounds, 0.75% hits; AID 687016; in the data active = inhibition above about 21%;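 note: UHRF1 SRA domain binding a hemimethylated CpG hairpin DNA probe; 0% = median of test compound wells and 100% = reference inhibitor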
AlphaScreen art – interferes with AlphaScreen signal, flagging NSD2 false positives | AlphaScreen artifact counterscreen, preloaded methylated H4 peptide | shares compounds with NSD2 inh | AC35, µM (titrated, usually from 10 µM), for the others: at the top dose activity change, negative = signal loss | 1,500 compounds, 9.4% hits; call rule not given here
* hit, by the source's call; nt = no result given.

SMILES	NSD2 inh	MBD2 inh	TDP2 absorb	LEDGF integ inh	CASP6 VEID inh	UHRF1 MBD2 ctr	AlphaScreen art
COc1cc2sc(C)nc2c2ccccc12	64.0*	-2.5	23.3	2.1	40.4*	4.8	-0.6%
Cc1ccc(NC(=O)Cn2nnc(C(=O)NCc3ccccc3)c2N)cc1C	55.6*	-0.8	1.1	-3.7	1.7	0.7	-2.4%
COCc1[nH][nH]c(=O)c1C=NCC(=O)OC	50.8*	3.6	1.2	4.0	-4.9	3.8	-6.0%
CNCc1cc(Br)c(OCC(=O)Nc2ccccc2OC)c(OC)c1	73.0*	3.9	-0.1	-5.0	-2.5	1.9	-3.2%
COc1cccc(C(=O)N2CCN(Cc3cc(Br)ccc3OC)CC2)c1	2.8	8.5	2.2	0.3	nt	8.0	nt
COC(=O)COc1ccc(S(=O)(=O)NCC2CCCO2)cc1Cl (configuration not stated)	51.2*	-0.5	0.0	-2.7	nt	0.4	1.4%
CCN(CC)CCCNc1nc(-n2nc(C)cc2C)nc2sc3c(c12)CC(C)(C)OC3	75.6*	-7.4	-10.6	-3.5	-11.8	-0.3	-4.8%
CCO[C@@H]1OC(C(=O)N2CCN(Cc3ccc4c(c3)OCO4)CC2)=C[C@H](c2ccccc2)[C@H]1CCCO	nt	nt	nt	nt	-1.5	nt	nt
CCCC(=O)C1=C(O)C(C(=O)OC)C(C)(C)CC1=NC(C)(C)C (configuration not stated)	-10.1	0.5	10.4	-3.6	nt	-3.5	nt
O=C(NNS(=O)(=O)c1ccc(F)cc1F)c1csc(-c2cccnc2)n1	54.2*	-7.6	0.8	0.2	6.1	-1.4	-7.4%
Cc1cccn2c(=O)c3cc(C(=O)NCCCn4ccnc4)n(C)c3nc12	117.7*	-2.8	-3.0	1.7	nt	-2.9	2.3%
COC1=CC(=NCl)C=CC1=NCl	-10.0	nt	nt	nt	nt	nt	nt
O=C(c1ccccc1F)N(Cc1cccs1)C1CCS(=O)(=O)C1 (configuration not stated)	84.9*	0.8	3.5	1.6	2.8	-0.5	-2.3%
NC(=O)COC(=O)c1ccc(Cl)c(S(=O)(=O)N2CCN(c3ccc(F)cc3)CC2)c1	52.0*	-0.3	-8.5	1.3	22.1	1.6	-5.5%
C[C@@H]1CCCCO[C@@H](CN(C)S(=O)(=O)c2cccs2)[C@H](C)CN([C@H](C)CO)C(=O)c2cc(NS(=O)(=O)c3cn(C)cn3)ccc2O1	nt	nt	nt	nt	4.1	nt	nt
CCC(=O)N1[C@H](C(=O)NC2CCCC2)[C@@H](CO)[C@@H]2Cn3c(ccc(C4=CCCC4)c3=O)[C@@H]21	nt	nt	nt	nt	-2.0	nt	nt
Cc1cc(C(=O)COC(=O)CC2Sc3ccccc3NC2=O)c(C)n1-c1cccc(C(F)(F)F)c1 (configuration not stated)	-0.6	-1.7	7.2	-2.8	5.2	0.2	nt
O=C(CCCCCCN1C(=O)c2ccccc2C1=O)NC1CCCCC1	0.6	-2.2	0.6	-2.5	nt	0.2	nt
COc1cc(/C=C/c2nc3ccccc3c(=O)[nH]2)cc(Cl)c1O	81.6*	-0.8	-1.1	8.6	5.6	-1.6	-5.8%
COC(=O)Nc1ccc2c(c1)N(C(=O)CCN(C)C)c1ccccc1CC2	105.0*	-2.6	6.0	-1.1	1.1	-1.1	-2.8%
CC(C)(C#N)NC(=O)C1CCCN1S(=O)(=O)c1ccc2ccccc2c1 (configuration not stated)	109.2*	2.6	4.5	1.6	-2.7	-3.1	-2.1%
CC(=O)Nc1c(S(=O)(=O)c2ccccc2)c2nc3ccccc3nc2n1Cc1ccccc1	-2.4	4.3	1.8	3.2	nt	-2.8	nt
O=C1CC2(CCCCC2)CC(=O)N1CCc1ccccc1	74.5*	6.3	0.4	0.0	1.5	3.0	1.4%
C[C@@H]1CN([C@@H](C)CO)C(=O)c2ccccc2-c2ccccc2CO[C@H]1CN(C)C(=O)CCC(F)(F)F	nt	nt	nt	nt	3.3	nt	nt
COc1ccc(NC(=O)N2C[C@@H](O)COC[C@H]3O[C@@H](CC(=O)N4CCN(C)CC4)CC[C@@H]32)cc1	nt	nt	nt	nt	1.2	nt	nt
O=C(Nc1ccc(NC(=O)c2cccs2)cc1)c1cccs1	-2.1	5.5	-4.1	-0.2	0.5	-1.8	nt
COc1ccc2nc3cccc(OC)c3nc2c1	101.2*	-6.6	1.5	-12.1	49.9*	-9.1	-1.3%
C[C@@H]1CCCCO[C@@H](CN(C)C(=O)C2CCCCC2)[C@H](C)CN([C@H](C)CO)C(=O)c2cc(N(C)C)ccc2O1	nt	nt	nt	nt	2.5	nt	nt
